Results reported in ChEMBL document CHEMBL5647697, “Akt inhibition synergizes with polycomb repressive complex 2 inhibition in the treatment of multiple myeloma” (2019).
Activity calls are given as the source filed them. The calls are words filed in the database; no cut-off is given here.

What was measured:
MM1.S [1] = test: Synergistic activity against human MM.1S cells assessed as combination index […] at 0.25 uM incubated for 48 hrs by MTT assay; assay type: functional
How it was run: (§1)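 Cells were exposed to the EZH2/EZH1 inhibitor (UNC1999 or GSK126) for 72 h in total, with the Akt inhibitor added for the last 48 h. Viability was read by MTS assay relative to untreated control cells, in triplicate. The combination index for each dose pair came from isobologram analysis.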

NCI-H929 [2] = test: Synergistic activity against human NCI-H929 cells assessed as combination index […] at 0.25 uM incubated for 48 hrs by […]; assay type: functional; how it was run: as §1
NCI-H929 [3] = test: Induction of apoptosis in human NCI-H929 cells assessed as early apoptotic cells at 5 micromol/L incubated for 48 hrs by annexin V/PI staining based flow cytometry (reference value: 0.37%); assay type: functional; conditions: dose 5 µmol/L, at 5 µM
OPM-2 [4] = test: Synergistic activity against human OPM-2 cells assessed as combination index preincubated in presence of 1.25 uM UNC1999 for 72 hrs followed by compound addition at 5 uM incubated for 48 hrs by MTT assay; assay type: functional
OPM-2/BTZ [5] = test: Cytotoxicity against human OPM-2/BTZ cells assessed as reduction in cell viability at 0.3125 to 10 micromol/L after 48 hrs by MTS assay; assay type: functional, cell-based; conditions: dose 0.3125-10 µmol/L
How it was run: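 Seven myeloma lines (MM.1S, H929, OPM2/BTZ among them) exposed to TAS-117 at increasing concentrations up to 10 μmol/L for 48 h. Viability read by MTS against an untreated control; mean ± SD of triplicates.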

MM1.S [6] = test: Upregulation of p27 protein expression in human MM1.S cells incubated at 0.3 to 3 micromol/L for 48 hrs by Western blot analysis; assay type: functional, cell-based; conditions: dose 0.3-3 µmol/L
NCI-H929 [7] = test: Synergistic activity against human NCI-H929 cells assessed as combination index […] compound addition at 0.125 uM incubated for 48 hrs by MTT assay; assay type: functional; how it was run: as §1
MM1.S [8] = test: Upregulation of H3K27me3 protein expression in human MM1.S cells at 0.3 to 5 micromol/L for 6 to 48 hrs by Western blot analysis; assay type: functional, cell-based; conditions: dose 0.3-5 µmol/L, time 6-48 hrs
How it was run: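 H3K27me3 was detected by immunoblot in MM.1S and H929 cells. Cells were given graded TAS-117 for 48 h, or 5 μmol/L for the indicated times. Signal is quantified relative to the H3 loading control.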

OPM-2 [9] = test: Synergistic activity against human OPM-2 cells assessed as combination index preincubated in presence of 5 uM GSK126 for 72 hrs followed by compound addition at 2.5 uM incubated for 48 hrs by MTT assay; assay type: functional
NCI-H929 [10] = test: Synergistic activity against human NCI-H929 cells assessed as combination index […] in presence of 5 uM GSK126 […] compound addition at 0.125 uM incubated for 48 hrs by […]; assay type: functional; how it was run: as §1
MM1.S [11] = test: Downregulation of H3K27me3 levels in human MM1.S cells […] at 0.3 micromol/L after 48 hrs by Western blot analysis relative to control; assay type: functional, cell-based; conditions: dose 0.3 µmol/L
How it was run: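 MM.1S cells transduced with lentiviral shRNA against EZH1 or luciferase, then treated with TAS-117 at the indicated doses for 48 h. H3K27me3 immunoblot with H3 as loading control.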

MM1.S [12] = test: Synergistic activity against human MM.1S cells assessed as combination index […] compound addition at 0.25 uM incubated for 48 hrs by MTT assay; assay type: functional; how it was run: as §1
MM1.S [13] = test: Synergistic activity against human MM.1S cells assessed as combination index […] at 0.125 uM incubated for 48 hrs by […]; assay type: functional; how it was run: as §1
OPM-2 [14] = test: Synergistic activity against human OPM-2 cells assessed as combination index preincubated in presence of 5 uM UNC1999 for 72 hrs followed by compound addition at 2.5 uM incubated for 48 hrs by MTS assay
MM1.S [15] = test: Synergistic activity against human MM.1S cells assessed as combination index […] in presence of 1.25 uM UNC1999 […] at 0.25 uM incubated for 48 hrs by MTT assay; assay type: functional; how it was run: as §1
MM1.S [16] = test: Downregulation of E2F1 protein expression in human MM1.S cells incubated at 0.3 to 3 micromol/L for 48 hrs by Western blot analysis; assay type: functional, cell-based; conditions: dose 0.3-3 µmol/L
How it was run: (§2)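 MM.1S and H929 cells given TAS-117 at the indicated doses for 48 h. Protein levels assessed by immunoblot.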

MM1.S [17] = test: Downregulation of phospho-Rb protein expression in human MM1.S cells incubated at 0.3 to 3 micromol/L for 48 hrs by Western blot analysis; assay type: functional, cell-based; conditions: dose 0.3-3 µmol/L; how it was run: as §2
NCI-H929 [18] = test: Upregulation of FOXO4 […] expression in human NCI-H929 cells assessed as enhanced nuclear accumulation at 1 micromol/L after 24 hrs by immunofluorescence staining; assay type: functional, cell-based; conditions: dose 1.0 µmol/L
MM1.S [19] = test: Downregulation of cyclin D1 protein expression in human MM1.S cells incubated at 0.3 to 3 micromol/L for 48 hrs by Western blot analysis; assay type: functional, cell-based; conditions: dose 0.3-3 µmol/L; how it was run: as §2
OPM-2/BTZ [20] = test: Synergistic activity against human OPM-2/BTZ cells assessed as combination index preincubated in presence of 2.5 uM UNC1999 for 72 hrs followed by compound addition at 2 uM incubated for 48 hrs by MTT assay; assay type: functional
OPM-2 [21] = test: Effects on EZH2 mRNA expression in human OPM-2 cells at 3 micromol/L incubated for last 24 hrs by qRT-PCR analysis; assay type: functional, cell-based; conditions: dose 3.0 µmol/L
NCI-H929 [22] = test: Downregulation of E2F1 protein expression in human NCI-H929 cells incubated at 0.3 to 3 micromol/L for 48 hrs by Western blot analysis; conditions: dose 0.3-3 µmol/L
MM1.S [23] = test: Induction of apoptosis in human MM1.S cells assessed as viable cells preincubated in presence of 5 micromol/L UNC1999 for 48 hrs followed by compound addition at 2 micromol/L incubated for 12 hrs by annexin V/PI staining based flow cytometry (reference value: 88.2%); assay type: functional; conditions: dose 2 µmol/L, at 2 µM
OPM-2 [24] = test: Effects on EZH2 protein expression in human OPM-2 cells at 3 micromol/L incubated for 24 hrs by Western blot analysis; assay type: functional, cell-based; conditions: dose 3.0 µmol/L
OPM-2/BTZ [25] = test: Synergistic activity against human OPM-2/BTZ cells assessed as combination index preincubated in presence of 1.25 uM GSK126 for 72 hrs followed by compound addition at 2 uM incubated for 48 hrs by MTT assay; assay type: functional
OPM-2 [26] = test: Synergistic activity against human OPM-2 cells assessed as combination index preincubated in presence of 1.25 uM GSK126 for 72 hrs followed by compound addition at 2.5 uM incubated for 48 hrs by MTT assay; assay type: functional
OPM-2 [27] = test: Synergistic activity against human OPM-2 cells assessed as combination index preincubated in presence of 1.25 uM GSK126 for 72 hrs followed by compound addition at 5 uM incubated for 48 hrs by MTT assay; assay type: functional
MM1.S [28] = test: Induction of apoptosis in human MM1.S cells assessed as live cells at 2 micromol/L incubated for 12 hrs by annexin V/PI staining based flow cytometry (reference value: 88.2%); assay type: functional; conditions: dose 2 µmol/L, at 2 µM
OPM-2/BTZ [29] = test: Downregulation of cyclin D1 protein expression in human OPM-2/BTZ cells incubated at 0.3 to 3 micromol/L for 48 hrs by Western blot analysis; assay type: functional, cell-based; conditions: dose 0.3-3 µmol/L

C[C@]1(O)C[C@@](N)(c2ccc(-c3nc4n(c3-c3ccccc3)COc3ccncc3-4)cc2)C1 [PIFUSERTIB]
CI (MM1.S [1]): 0.307
CI (NCI-H929 [2]): 0.778
Activity (NCI-H929 [3]): 9.69%
CI (OPM-2 [4]): 1.743
Activity (OPM-2/BTZ [5]): Active
Activity (MM1.S [6]): Active
CI (NCI-H929 [7]): 0.858
Activity (MM1.S [8]): Active
CI (OPM-2 [9]): 2.74
CI (NCI-H929 [10]): 7.124
Activity (MM1.S [11]): Active
CI (MM1.S [12]): 0.584
CI (MM1.S [13]): 0.27
CI (OPM-2 [14]): 5.53
CI (MM1.S [15]): 0.251
Activity (MM1.S [16]): Active
Activity (MM1.S [17]): Active
Activity (NCI-H929 [18]): Active
Activity (MM1.S [19]): Active
CI (OPM-2/BTZ [20]): 0.483
Activity (OPM-2 [21]): inactive
Activity (NCI-H929 [22]): Active
Activity (MM1.S [23]): 33%
Activity (OPM-2 [24]): inactive
CI (OPM-2/BTZ [25]): 0.203
CI (OPM-2 [26]): 2.465
CI (OPM-2 [27]): 11.425
Activity (MM1.S [28]): 85.7%
Activity (OPM-2/BTZ [29]): Active
